Laboratory results from ChEMBL document CHEMBL5058577, “EUbOPEN Chemogenomics Library 2 (Multiplex)” (2022).

Test system: HEK-293T
Assay: Multiplex assay against HEK293T
Format: toxicity, cell-based
Settings: human
Method in brief: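 Values for tubulin, mitochondrial-mass and membrane-permeability phenotypes are per cents of cells with healthy nuclei. These cells were identified by CellPathfinder machine-learning gating of live cells that had been stained at seeding with Hoechst33342, BioTracker Green Microtubule Cytoskeleton Dye, MitoTracker Red and Annexin V Alexa Fluor 680 and imaged on a CQ1 microscope at 37°C and 5% CO2 after compound addition. The gating first set Hoechst high-intensity objects apart from normal cells, then split normal cells into healthy, pyknosed or fragmented nuclei, and pyknosed cells into mitotic or apoptotic.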

[1] = 12 h, 1 µM, compound concentration 1 uM, replicate 1
[2] = 12 h, 1 µM, compound concentration 1 uM, replicate 2
[3] = 12 h, 10 µM, compound concentration 10 uM, replicate 1
[4] = 12 h, 10 µM, compound concentration 10 uM, replicate 2
[5] = 24 h, 1 µM, compound concentration 1 uM, replicate 1
[6] = 24 h, 1 µM, compound concentration 1 uM, replicate 2
[7] = 24 h, 10 µM, compound concentration 10 uM, replicate 1
[8] = 24 h, 10 µM, compound concentration 10 uM, replicate 2
[9] = 48 h, 1 µM, compound concentration 1 uM, replicate 1
[10] = 48 h, 1 µM, compound concentration 1 uM, replicate 2
[11] = 48 h, 10 µM, compound concentration 10 uM, replicate 1
[12] = 48 h, 10 µM, compound concentration 10 uM, replicate 2

Compound: CC(=O)Nc1cccc2c1c(Sc1ccc(Cl)cc1)c(C)n2CC(=O)O [AZD1981]
- Population Apoptotic (%) [1]: 37%
- Population Fragmented Nuclei (%) [1]: 6%
- Population Healthy Nuclei (%) [1]: 81%
- Population Hoechst High Intensity Objects (%) [1]: 6%
- Population Membrane Permeable-Phenotype (%) [1]: 0%
- Population Mitochondria Different-Phenotype (%) [1]: 46%
- Population Mitotic Cells (%) [1]: 62%
- Population Normal (%) [1]: 93%
- Population Pyknosed Nuclei (%) [1]: 11%
- Population Tubulin-Different-Phenotype (%) [1]: 28%
- Total Cell Count [1]: 405
- Population Apoptotic (%) [2]: 60%
- Population Fragmented Nuclei (%) [2]: 5%
- Population Healthy Nuclei (%) [2]: 80%
- Population Hoechst High Intensity Objects (%) [2]: 8%
- Population Mitochondria Different-Phenotype (%) [2]: 57%
- Population Mitotic Cells (%) [2]: 40%
- Population Normal (%) [2]: 91%
- Population Pyknosed Nuclei (%) [2]: 13%
- Population Tubulin-Different-Phenotype (%) [2]: 18%
- Total Cell Count [2]: 314
- Population Apoptotic (%) [3]: 38%
- Population Fragmented Nuclei (%) [3]: 8%
- Population Healthy Nuclei (%) [3]: 78%
- Population Hoechst High Intensity Objects (%) [3]: 7%
- Population Membrane Permeable-Phenotype (%) [3]: 0%
- Population Mitochondria Different-Phenotype (%) [3]: 44%
- Population Mitotic Cells (%) [3]: 61%
- Population Normal (%) [3]: 92%
- Population Pyknosed Nuclei (%) [3]: 12%
- Population Tubulin-Different-Phenotype (%) [3]: 29%
- Total Cell Count [3]: 403
- Population Apoptotic (%) [4]: 60%
- Population Fragmented Nuclei (%) [4]: 6%
- Population Healthy Nuclei (%) [4]: 77%
- Population Hoechst High Intensity Objects (%) [4]: 15%
- Population Mitochondria Different-Phenotype (%) [4]: 60%
- Population Mitotic Cells (%) [4]: 39%
- Population Normal (%) [4]: 84%
- Population Pyknosed Nuclei (%) [4]: 15%
- Population Tubulin-Different-Phenotype (%) [4]: 26%
- Total Cell Count [4]: 318
- Population Apoptotic (%) [5]: 20%
- Population Fragmented Nuclei (%) [5]: 9%
- Population Healthy Nuclei (%) [5]: 80%
- Population Hoechst High Intensity Objects (%) [5]: 2%
- Population Membrane Permeable-Phenotype (%) [5]: 0%
- Population Mitochondria Different-Phenotype (%) [5]: 33%
- Population Mitotic Cells (%) [5]: 79%
- Population Normal (%) [5]: 97%
- Population Pyknosed Nuclei (%) [5]: 9%
- Population Tubulin-Different-Phenotype (%) [5]: 23%
- Total Cell Count [5]: 568
- Population Apoptotic (%) [6]: 54%
- Population Fragmented Nuclei (%) [6]: 7%
- Population Hoechst High Intensity Objects (%) [6]: 9%
- Population Mitochondria Different-Phenotype (%) [6]: 42%
- Population Mitotic Cells (%) [6]: 45%
- Population Normal (%) [6]: 90%
- Population Pyknosed Nuclei (%) [6]: 11%
- Population Tubulin-Different-Phenotype (%) [6]: 16%
- Total Cell Count [6]: 398
- Population Apoptotic (%) [7]: 40%
- Population Fragmented Nuclei (%) [7]: 7%
- Population Healthy Nuclei (%) [7]: 79%
- Population Hoechst High Intensity Objects (%) [7]: 4%
- Population Membrane Permeable-Phenotype (%) [7]: 0%
- Population Mitochondria Different-Phenotype (%) [7]: 28%
- Population Mitotic Cells (%) [7]: 59%
- Population Normal (%) [7]: 95%
- Population Pyknosed Nuclei (%) [7]: 13%
- Population Tubulin-Different-Phenotype (%) [7]: 25%
- Total Cell Count [7]: 526
- Population Apoptotic (%) [8]: 59%
- Population Fragmented Nuclei (%) [8]: 8%
- Population Healthy Nuclei (%) [8]: 81%
- Population Hoechst High Intensity Objects (%) [8]: 12%
- Population Mitochondria Different-Phenotype (%) [8]: 45%
- Population Mitotic Cells (%) [8]: 40%
- Population Normal (%) [8]: 87%
- Population Pyknosed Nuclei (%) [8]: 9%
- Population Tubulin-Different-Phenotype (%) [8]: 19%
- Total Cell Count [8]: 387
- Population Apoptotic (%) [9]: 21%
- Population Fragmented Nuclei (%) [9]: 15%
- Population Healthy Nuclei (%) [9]: 78%
- Population Hoechst High Intensity Objects (%) [9]: 1%
- Population Membrane Permeable-Phenotype (%) [9]: 1%
- Population Mitochondria Different-Phenotype (%) [9]: 18%
- Population Mitotic Cells (%) [9]: 78%
- Population Normal (%) [9]: 98%
- Population Pyknosed Nuclei (%) [9]: 6%
- Population Tubulin-Different-Phenotype (%) [9]: 10%
- Total Cell Count [9]: 908
- Population Apoptotic (%) [10]: 38%
- Population Fragmented Nuclei (%) [10]: 13%
- Population Healthy Nuclei (%) [10]: 79%
- Population Hoechst High Intensity Objects (%) [10]: 3%
- Population Mitochondria Different-Phenotype (%) [10]: 20%
- Population Mitotic Cells (%) [10]: 61%
- Population Normal (%) [10]: 96%
- Population Tubulin-Different-Phenotype (%) [10]: 12%
- Total Cell Count [10]: 570
- Population Apoptotic (%) [11]: 37%
- Population Fragmented Nuclei (%) [11]: 14%
- Population Healthy Nuclei (%) [11]: 78%
- Population Hoechst High Intensity Objects (%) [11]: 2%
- Population Membrane Permeable-Phenotype (%) [11]: 0%
- Population Mitochondria Different-Phenotype (%) [11]: 18%
- Population Mitotic Cells (%) [11]: 62%
- Population Normal (%) [11]: 97%
- Population Pyknosed Nuclei (%) [11]: 7%
- Population Tubulin-Different-Phenotype (%) [11]: 11%
- Total Cell Count [11]: 751
- Population Apoptotic (%) [12]: 33%
- Population Fragmented Nuclei (%) [12]: 16%
- Population Hoechst High Intensity Objects (%) [12]: 4%
- Population Mitochondria Different-Phenotype (%) [12]: 26%
- Population Mitotic Cells (%) [12]: 66%
- Population Normal (%) [12]: 95%
- Population Pyknosed Nuclei (%) [12]: 5%
- Total Cell Count [12]: 556
